Data from ChEMBL document CHEMBL1132488, “On the bioactive conformation of NAN-190 (1) and MP3022 (2), 5-HT(1A) receptor antagonists” (J Med Chem, 1999).

Tests used:
[1] = species: Rattus norvegicus; assay: Induction of behavioral syndrome(FBP: flat body posture) by the compound in reserpine pretreated rats at a dose of 4.; type: functional
In short: (§1)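 Male Wistar rats (260–300 g) were given reserpine 1 mg/kg sc in saline 18 h before testing. Test compound was then given alone ip as a 1% Tween 80 suspension (2 mL/kg). FBP and FT were each scored 0–3 and summed (maximum 15). n=6 per group; mean ± SEM; Newman–Keuls test.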

[2] = species: Rattus norvegicus; assay: Induction of behavioral syndrome(FBP: flat body posture) by the compound in reserpine pretreated rats at a dose of.1; type: functional
[3] = species: Rattus norvegicus; assay: Effect on 8-OH-DAPT- induced behavioral syndrome(FBP: flat body posture) by the compound in reserpine pretreated rats at a dose of 2.; type: functional
[4] = species: Rattus norvegicus; assay: Effect on 8-OH-DAPT- induced behavioral syndrome(FBP: flat body posture) by the compound in reserpine pretreated rats at a dose of 4.; type: functional
In short: (§2)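 Reserpinized male Wistar rats (reserpine 1 mg/kg sc, 18 h before), groups of 6. Compound given ip in 1% Tween 80 60 min before 8-OH-DPAT 5 mg/kg sc. FBP/FT rated 0–3 at 3, 6, 9, 12 and 15 min after agonist, summed (max 15). Mean ± SEM; Newman–Keuls test; ED50 with range.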

[5] = test system: Rattus norvegicus; assay: Induction of LLR(lower lip retraction) by the compound in rats at a dose of 1 mg/kg; type: functional
In short: (§3)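 Male Wistar rats, groups of 6, given compound alone ip as 1% Tween 80 suspension. Lower incisor visibility scored 0/0.5/1 at 15, 30 and 45 min after dosing, summed (max 3 per rat). Mean ± SEM versus vehicle, Newman–Keuls test; ED50 with range.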

[6] = species: Rattus norvegicus; assay: Dose inhibiting 8-OH-DPAT-induced behavioral syndrome(FBP: flat body posture) by the compound in reserpine pretreated rats.
[7] = test system: Rattus norvegicus; assay: Induction of LLR(lower lip retraction) by the compound in rats at a dose of 4 mg/kg; type: functional; in short: as §3
[8] = species: Rattus norvegicus; assay: Induction of behavioral syndrome(FT: forepaw treading) by the compound in reserpine pretreated rats at a dose of 4.; type: functional; in short: as §1
[9] = test system: Rattus norvegicus; assay: Induction of LLR(lower lip retraction) by the compound in rats at a dose of 2 mg/kg; type: functional; in short: as §3
[10] = test system: Rattus norvegicus; assay: Effect on 8-OH-DPAT-Induced LLR(lower lip retraction) in rats at a dose of 2 mg/kg; type: functional
In short: (§4)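 Male Wistar rats, groups of 6. Compound given ip in 1% Tween 80 45 min before 8-OH-DPAT 1 mg/kg sc. Lower incisor visibility scored 0/0.5/1 at 15, 30 and 45 min after agonist, summed (max 3). Mean ± SEM; Newman–Keuls test; ED50 with range.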

[11] = species: Rattus norvegicus; assay: Induction of behavioral syndrome(FBP: flat body posture) by the compound in reserpine pretreated rats at a dose of 2.; type: functional
In short: (§5)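 Male Wistar rats (260–300 g), groups of 6, given reserpine 1 mg/kg sc 18 h before test. Compounds given ip as 1% Tween 80 suspension. FBP and FT rated 0–3 in 45-s sessions every 3 min, starting 3 min after dosing. Score summed over 5 periods (max 15 per symptom). Mean ± SEM; Newman–Keuls test.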

[12] = species: Rattus norvegicus; assay: Induction of behavioral syndrome(FT: forepaw treading) by the compound in reserpine pretreated rats at a dose of.1; type: functional
[13] = species: Rattus norvegicus; assay: Effect on 8-OH-DAPT- induced behavioral syndrome(FT: forepaw treading) by the compound in reserpine pretreated rats at a dose of 8.; type: functional; in short: as §2
[14] = species: Rattus norvegicus; assay: Induction of behavioral syndrome(FT: forepaw treading) by the compound in reserpine pretreated rats at a dose of 2.; type: functional
[15] = species: Rattus norvegicus; assay: Effect on 8-OH-DAPT- induced behavioral syndrome(FBP: flat body posture) by the compound in reserpine pretreated rats at a dose of 8.; type: functional; in short: as §2
[16] = species: Rattus norvegicus; assay: Dose Inducing behavioral syndrome(FT: forepaw treading) by the compound in reserpine pretreated rats.; type: functional; in short: as §5
[17] = species: Rattus norvegicus; assay: Effect on 8-OH-DAPT- induced behavioral syndrome(FT: forepaw treading) by the compound in reserpine pretreated rats at a dose of 4.; type: functional; in short: as §2
[18] = species: Rattus norvegicus; assay: Induction of behavioral syndrome(FBP: flat body posture) by the compound in reserpine pretreated rats at a dose of 8.; type: functional; in short: as §1
[19] = species: Rattus norvegicus; assay: Effective dose of the required to inhibit symptoms produced by 8-OH-DPAT; type: functional; in short: as §2
[20] = species: Rattus norvegicus; assay: Effect on 8-OH-DAPT- induced behavioral syndrome(FT: forepaw treading) by the compound in reserpine pretreated rats at a dose of.1; type: functional
[21] = test system: Rattus norvegicus; assay: Effect on 8-OH-DPAT-Induced LLR(lower lip retraction) in rats at a dose of 4 mg/kg; type: functional; in short: as §4
[22] = species: Rattus norvegicus; assay: Effect on 8-OH-DAPT- induced behavioral syndrome(FBP: flat body posture) by the compound in reserpine pretreated rats at a dose of.1; type: functional
[23] = test system: Rattus norvegicus; assay: Effect on 8-OH-DPAT-Induced LLR(lower lip retraction) in rats at a dose of 1 mg/kg; type: functional; in short: as §4
[24] = species: Rattus norvegicus; assay: Induction of behavioral syndrome(FT: forepaw treading) by the compound in reserpine pretreated rats at a dose of 8.; type: functional; in short: as §1
[25] = species: Rattus norvegicus; assay: Effect on 8-OH-DAPT- induced behavioral syndrome(FT: forepaw treading) by the compound in reserpine pretreated rats at a dose of 2.; type: functional

SMILES: COc1ccccc1N1CCN(CCCCN2C(=O)c3ccccc3C2=O)CC1 [NAN-190]
- FBP mean score [1]: 0.1
- FBP mean score [2]: 0.1
- FBP mean score [3]: 6
- FBP mean score [4]: 2.3
- LLR score [5]: 0.1
- ED50 [6]: 2 mg/kg
- LLR score [7]: 0.1
- FT mean score [8]: 0.2
- LLR score [9]: 0.1
- LLR score [10]: 1.4
- FBP mean score [11]: 0.2
- FT mean score [12]: 0.1
- FT mean score [13]: 1.8
- FT mean score [14]: 0.2
- FBP mean score [15]: 2.3
- ED50 [16]: 2.5 mg/kg
- FT mean score [17]: 6.2
- FBP mean score [18]: 0.2
- ED50 [19]: 1.7 mg/kg
- FT mean score [20]: 10.8
- LLR score [21]: 0.6
- FBP mean score [22]: 12.4
- LLR score [23]: 1.7
- FT mean score [24]: 0.1
- FT mean score [25]: 5.7
